From PubChem
Hsp70 activator – transcriptional activators of Hsp70 | actives 0.04% (n = 200,000) | AID 1203 | HeLa Hsp70 promoter luciferase reporter, luminescence; scaled: vehicle 0, proteasome-inhibitor control 100% | activation, % at 10 µM;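 active means activation above the mean across all tested compounds plus 3 SD, cutoff set per campaign, cut at about 5.5% in these data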;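 further: 100% = MG132 at 30 µM as the positive control and 0% = DMSO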
HSF1 inhib – HSF1 inhibition | AID 2098 | NIH3T3-HGL HSE-luciferase, MG132-induced, luminescence 8 h; hits give low values | activity change, negative = inhibition, % at 7.5 µM (by protocol) | actives 0.77% (n = 300,000);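 active means more than half of replicate wells show activity change below -50%, luminescence cut by over half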;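 further: luciferase reports HSF-1 transcriptional activity via heat shock element; 0% = median of DMSO wells and -100% = zero luminescence signal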
STAT3 act – STAT3 signaling activation. U3A cells, IL-6 STAT3-luciferase reporter, luminescence; 100% = signal with IL-6 EC80 alone. activation (% of control), % at 5.6 µM. actives 0.91% (n = 190,000);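 active means activation above the screen-wide mean of compound activation plus 3 SD, cut at about 130% in these data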;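 further: 0% = background luminescence of wells with medium and substrate only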
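Assay system – human STAT1-deficient U3A cells with stable STAT3-luciferase reporter · Also added – IL-6 (33 ng/mL) · Schedule – compound 1 h, then IL-6 6 h at 37 °C · Technique – reporter luminescence signal · Evaluation – % activation versus median of IL-6-stimulated wells · Benchmarks – IL-6-only wells as 100% reference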
AHR act – activators of human aryl hydrocarbon receptor | P35869 | AHR-responsive luciferase reporter cells, luminescence | actives 2.5% (n = 320,000) | activation, % at 5 µM; in the data active means activation above about 47%;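 further: 0% = vehicle wells and 100% = reference agonist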
PolyA inhibitor – yeast polyadenylation inhibition; S. cerevisiae SKY197-pL101 polyadenylation reporter, beta-gal luminescence; efflux-impaired pdr1/pdr3 knockout yeast; score 100 = 6 SD above DMSO; activity score, % at 12 µM; actives 0.02% (n = 300,000);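 active means lowest replicate activity score at least 50, where 100 means six control SD above control mean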;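 further: yeast exposed to compound for 9 h at 30 °C; higher score means more reporter readthrough which indicates perturbed polyadenylation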
PERK inh – human PERK inhibition, primary cell-based screen. AID 1416. actives 0.17% (n = 220,000). CHO PERK-DD fusion, SEAP luminescence translation reporter. inhibition, % at 5.6 µM. Q9NZJ5;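 active means inhibition above the mean inhibition of all tested compounds plus 3 SD, set separately per screening campaign, cut at about 2.9% in these data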;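 further: PERK kinase domain activated by AP20187 dimerizer at 100 nM; 0% = DMSO with dimerizer and 100% = rapamycin at 8.4 µM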
Target sequence (Q9NZJ5 whole entry, looked up, the tested form may be a part): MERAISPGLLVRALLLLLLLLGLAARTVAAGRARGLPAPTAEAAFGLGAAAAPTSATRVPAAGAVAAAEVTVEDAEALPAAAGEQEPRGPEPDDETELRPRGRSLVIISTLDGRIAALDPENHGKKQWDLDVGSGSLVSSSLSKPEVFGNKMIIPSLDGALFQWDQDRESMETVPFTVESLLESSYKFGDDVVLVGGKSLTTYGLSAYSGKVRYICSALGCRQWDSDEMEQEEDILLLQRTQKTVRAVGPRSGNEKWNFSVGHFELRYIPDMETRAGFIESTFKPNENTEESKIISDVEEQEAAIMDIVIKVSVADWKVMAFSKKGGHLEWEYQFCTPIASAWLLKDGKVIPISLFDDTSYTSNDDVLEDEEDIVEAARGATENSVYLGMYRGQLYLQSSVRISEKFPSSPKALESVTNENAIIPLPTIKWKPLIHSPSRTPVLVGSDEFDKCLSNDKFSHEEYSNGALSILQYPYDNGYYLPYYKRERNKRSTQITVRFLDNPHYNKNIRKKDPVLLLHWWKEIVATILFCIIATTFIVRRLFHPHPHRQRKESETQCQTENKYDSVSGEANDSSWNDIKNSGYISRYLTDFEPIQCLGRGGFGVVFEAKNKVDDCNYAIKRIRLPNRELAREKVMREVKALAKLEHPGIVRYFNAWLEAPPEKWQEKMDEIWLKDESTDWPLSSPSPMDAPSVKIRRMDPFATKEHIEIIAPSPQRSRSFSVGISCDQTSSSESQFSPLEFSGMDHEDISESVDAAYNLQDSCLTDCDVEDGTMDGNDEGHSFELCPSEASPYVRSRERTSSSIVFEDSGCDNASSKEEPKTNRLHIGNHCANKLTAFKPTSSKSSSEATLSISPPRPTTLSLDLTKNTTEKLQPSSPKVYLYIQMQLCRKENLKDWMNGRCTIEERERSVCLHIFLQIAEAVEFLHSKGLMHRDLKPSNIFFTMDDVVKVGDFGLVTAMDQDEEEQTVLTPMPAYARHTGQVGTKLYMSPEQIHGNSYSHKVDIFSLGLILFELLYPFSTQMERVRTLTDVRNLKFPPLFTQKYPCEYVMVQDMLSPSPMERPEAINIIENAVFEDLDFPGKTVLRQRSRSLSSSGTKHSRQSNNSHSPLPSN
* marks the source's active call; other numbers are inactive results; ? = inconclusive; nt = not tested or not shown. Hits are enriched below; roughly 3.6% of the tested compounds scored in any of these assays.

SMILES	Hsp70 activator	HSF1 inhib	STAT3 act	AHR act	PolyA inhibitor	PERK inh
Cc1ccc(-c2csc3ncnc(NCCN4CCOCC4)c23)cc1	0	-8	100	1	-9	-1
COc1ccc(-c2sc(Nc3ccccc3)n[n+]2-c2ccccc2)cc1Br	nt	nt	nt	64*	nt	nt
Clc1ccc(/C=C/c2nc3ccccc3[nH]2)cc1	-1	-8	27	-16	-17	-1
COc1ccc(CC2(CO)CCN(S(=O)(=O)c3sccc3C)CC2)cc1	0	-1	98	4	-4	-1
CCOc1ccc(C(=O)N2CCN(CC(=O)N3CCCC3)CC2)cc1OCC	nt	nt	nt	2	nt	nt
Cc1ccc(OCC(=O)N(Cc2nnc(-c3ccccc3Cl)o2)C2CC2)cc1C	nt	nt	nt	14	nt	nt
O=C(NNC(=S)NC(=O)c1ccc(Br)cc1)c1cccc([N+](=O)[O-])c1	nt	-7	nt	53*	?	nt
CCC(=O)N1CCc2cc(S(=O)(=O)NC(Cc3ccccc3)C(=O)O)ccc21 (configuration not stated)	nt	-9	nt	3	32	nt
CCSc1n[nH]c2nc3c(c(=O)n12)C1(CCCC1)Cc1ccccc1-3	0	-5	103	51*	10	0
COc1ccc2c3c1OC1CC(O)C=CC31CCN(C)C2 (configuration not stated)	nt	-1	nt	-2	-4	3.1*
CC1(C)C(=O)CC[C@@]2(C)[C@H]1CC[C@@]1(C)CC3=C(CC[C@@H]12)[C@@]1(C)CCC(=O)C(C)(C)[C@@H]1CC3	nt	nt	nt	0	nt	nt
COCCN(CC(=O)Nc1cccc(C)c1C)C(=O)c1ccc(-n2cccn2)cc1	nt	nt	nt	2	nt	nt
NC(=O)c1ccc(NC(=O)COC(=O)CCN2C(=O)c3ccccc3C2=O)cc1	nt	nt	nt	-1	nt	nt
c1ccc2nc(-c3ccc(N4CCOCC4)cc3)ccc2c1	0	-24	22	24	-18	0
O=C(COC(=O)c1cccc(OC(F)F)c1)NCC1CCCO1 (configuration not stated)	nt	nt	nt	0	nt	nt
CN1CCN(c2ncnc3sc(-c4ccccc4)cc23)CC1	0	1	119	55*	13	0
O=C1CC2(CCN(C(=O)COc3ccc(Cl)cc3)CC2)Oc2ccccc21	nt	6	nt	-2	-4	nt
Nc1c(C(=O)N/N=C/c2ccc(Cl)cc2)cnn1-c1ccccc1	nt	2	nt	38	-8	-1
CC(C(=O)Nc1ccc(S(N)(=O)=O)cc1)N1CCc2ccccc21 (configuration not stated)	0	-7	103	13	16	0
CCC1CN(C(=O)N2CCC(C(=O)Nc3ccccc3OC)CC2)c2ccccc2O1 (configuration not stated)	nt	4	nt	3	7	nt
CCCc1cc(C(=O)Nc2ccccc2C(=O)OC)no1	0	-3	108	21	0	0
CC(=O)c1ccc(C(=O)N2CCCC(CCC(=O)N(C)CCc3ccccn3)C2)s1 (configuration not stated)	0	-8	100	2	16	1
CN(C)CCOC(=O)/C(=C/c1cn(C)c2ccccc12)NC(=O)c1ccccc1	nt	-7	nt	63*	0	-2
O=c1cc(-c2ccccc2)nc2cc(-c3ccc(F)cc3)[nH]n12	nt	-7	nt	52*	-10	nt
O=C(CSc1n[nH]c(-c2cccs2)n1)NCc1ccc2c(c1)OCO2	0	3	105	58*	-2	2
SMILES	Hsp70 activator	HSF1 inhib	STAT3 act	AHR act	PolyA inhibitor	PERK inh
Cc1nc(C)n(C(C)CNC(=O)c2cccc(Br)c2)n1 (configuration not stated)	nt	-5	nt	nt	-3	nt
CCc1ccc(C(C)NC(=O)c2ccc3c(c2)OCO3)cc1 (configuration not stated)	nt	11	nt	14	4	nt
CN(C)S(=O)(=O)N1CCN(c2ccc([N+](=O)[O-])c(N3CCOCC3)c2)CC1	-1	-8	136*	13	21	1
CN(C)c1ccc(C(=O)N2CC(=O)N(CCc3ccccc3)C(=O)C2)cc1	0	4	102	12	14	0
Cc1ccc(CN2CCC(n3nccc3NC(=O)CCOc3ccccc3)CC2)cc1C	nt	1	nt	0	-2	nt
Cc1ccc(NC(=O)COC(=O)C2=COCCO2)cc1	0	1	107	0	-7	-1
CCOc1ccc(NC(=O)COC(=O)C2(C)CC2(Cl)Cl)c([N+](=O)[O-])c1 (configuration not stated)	0	-53*	101	0	-13	0
Cc1ccc(NC(=S)NC2CC3CCC(C2)N3Cc2ccco2)cc1C (configuration not stated)	0	-84*	106	0	1	0
Cn1nc(-c2ccc(Cl)cc2)c2cc(C(=O)N3CCCC3)sc21	-1	-5	107	50*	?	0
Cn1cccc1C(=O)Nc1ccc(Cl)c(S(=O)(=O)N2CCCCC2)c1	nt	nt	nt	5	nt	nt
CC[C@@]1(C(=O)OC)N[C@H](CN(C)C(=O)Nc2ccc(Cl)cc2)[C@@H]2C(=O)N(Cc3ccccc3)C(=O)[C@@H]21	nt	nt	nt	1	nt	nt
Cn1c(SCC(=O)N2CCCCCC2)nc2c([nH]c3ccccc32)c1=O	0	0	103	30	3	0
CCc1nc(N2CCCCC2C)c2oc3ccccc3c2n1 (configuration not stated)	0	-3	94	48*	1	0
CN(Cc1cn[nH]c1-c1ccc(-c2ccccc2)cc1)CC1CCOCC1	nt	6	nt	16	0	-1
COc1cc(OC)nc(Oc2ccccc2C(=O)Oc2ccc(C)cc2)n1	0	-3	100	0	-11	0
COc1ccc(/C=N/NC(=O)c2cccnc2)cc1CSc1nc2ccccc2s1	0	4	106	54*	-3	0
Cn1c(O)c(C=Nc2ccc(Br)cc2)sc1=O	0	24	100	63*	-8	1
CN(Cc1ccon1)Cc1cn[nH]c1-c1ccc(-c2ccccc2)cc1	0	8	100	52*	0	0
c1cncc(-c2nc(N3CCOCC3)c3ccccc3n2)c1	0	-12	107	78*	-23	-1
Cc1ccc(-c2ocnc2C(=O)Nc2nc(C)cs2)cc1	nt	2	nt	68*	1	nt
Cc1cn([C@H](C(=O)NCCCCCCCCCCC(=O)N2CCN(C(=O)OC(C)(C)C)CC2)[C@@H](C)O)nn1	nt	nt	nt	-3	nt	nt
O=C1COc2ccc(-c3csc(NCC4CCCO4)n3)cc2N1 (configuration not stated)	0	-4	100	77*	-6	1
c1ccn2c(SCc3ccc4c(c3)OCO4)nnc2c1	0	-65*	101	21	-20	2
c1ccc2nc(-c3ccc4c(c3)OCO4)ccc2c1	0	26	83	65*	13	0
Clc1ccc2[nH]c3c(c2c1)CCc1cn[nH]c1-3	0	33	88	96*	-15	0
O=C(COc1ccccc1[N+](=O)[O-])Nc1ccc2c(c1)CCC2	nt	nt	nt	0	nt	nt
